Bioassay records: PubChem BioAssay, several laboratories
In the library only some 3% were active in any assay of this set; here they are far more common.
UBC13 inh = inhibitors of human UBC13 polyubiquitin chain formation; inhibition, % at 20 µM; 330,000 compounds, 0.47% hits; TR-FRET; P61088; in the data active = inhibition above about 45%, passing the limit was not always enough
Target sequence (P61088 whole entry, looked up): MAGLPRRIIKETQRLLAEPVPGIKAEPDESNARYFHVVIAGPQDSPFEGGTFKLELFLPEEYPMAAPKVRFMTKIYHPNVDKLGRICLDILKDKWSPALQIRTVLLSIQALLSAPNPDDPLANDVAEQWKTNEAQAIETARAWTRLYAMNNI
Apaf-1 inh = human Apaf-1 inhibition | 330,000 compounds, 0.71% hits | inhibition, % at 20 µM | reconstituted apoptosome caspase-3 activity, DEVD-Rh110 fluorescence | AID 489030; active = inhibition of at least 40% at 20 µM;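 also: plate controls were DMSO wells for no effect and DEVD-CHO caspase inhibitor wells for full effect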
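System – cell-free apoptosome with Apaf-1, procaspase-3 and caspase-9 · Buffer or medium – pH 7.5 Hepes buffer with CHAPS, BSA, DTT · Also added – cytochrome c with DEVD-Rh110 · Times – 30 min compound preincubation, 50 min activation, room temperature · Technique – Rh110 fluorescence intensity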
MEKK2mut PB1 HTS = signal of MEK5 binding to mutant human MEKK2 PB1 domain; AID 1530; percent response, % at 10 µM; bead flow cytometry, Alexa488-MEK5 binding to MEKK2 mutant; 290,000 compounds, 0.35% hits; in the data active = percent response above about 24%, passing the limit was not always enough
MEKK3 PB1 HTS = MEKK3-MEK5 PB1 interaction, increase or decrease; 290,000 compounds, 1.4% hits; binding response (% of control), % at 10 µM; Q99759; bead-based flow cytometry, Alexa488-MEK5 binding to MEKK3; actives lie on both sides; 0 = blocked by unlabeled MEK5, 100 = vehicle;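 active = binding response more than 3 SD above or below the average of its plate-row segment, actives on both sides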;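 also: Alexa488 bead fluorescence after subtracting the streptavidin-only scavenger bead signal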
UCH37 inh = inhibitors of human deubiquitinating enzyme UCH37; 330,000 compounds, 0.33% hits; inhibition, % (test concentration not listed); purified proteasome/UCH37, Ub-AMC cleavage fluorescence; Q9Y5K5;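 active = mean inhibition over replicate wells above about 20%, limit read from the data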;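 also: 0% = compound-free wells with enzyme and 100% = wells lacking proteasome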
Target sequence (Q9Y5K5 whole entry, looked up): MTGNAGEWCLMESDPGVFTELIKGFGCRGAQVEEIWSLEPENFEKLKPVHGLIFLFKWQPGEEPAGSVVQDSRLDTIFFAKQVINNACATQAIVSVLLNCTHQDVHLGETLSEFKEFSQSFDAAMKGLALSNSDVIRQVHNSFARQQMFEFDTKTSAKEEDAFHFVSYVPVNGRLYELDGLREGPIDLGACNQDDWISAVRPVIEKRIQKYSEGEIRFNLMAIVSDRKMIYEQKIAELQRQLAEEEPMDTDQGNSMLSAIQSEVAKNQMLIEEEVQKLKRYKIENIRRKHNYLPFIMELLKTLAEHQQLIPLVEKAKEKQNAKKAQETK
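Material: human UCH37 enzyme supplied as purified proteasome complex / Amount: 0.15 nM proteasome as dispensed / Buffer or medium: pH 7.4 Tris-HCl (50 mM) with ovalbumin, ATP-MgCl2, DTT / Times: preincubation 30 min, reaction 25 min, room temperature / Technique: AMC fluorescence from Ub-AMC cleavage, excitation 355 nm, emission 460 nm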
MEKK2wt PB1 HTS = raises or lowers MEK5 binding to wildtype human MEKK2 PB1 domain; bead flow cytometry, Alexa488-MEK5 binding to MEKK2 WT; actives lie on both sides; binding response (% of control), % at 10 µM; 290,000 compounds, 1.1% hits; Q9Y2U5; in the data active = binding response below about 67% or above about 130%
Active calls of the source: *; x = no result shown; [ ] = dose if it differs, or a comment.

SMILES | UBC13 inh | Apaf-1 inh | MEKK2mut PB1 HTS | MEKK3 PB1 HTS | UCH37 inh | MEKK2wt PB1 HTS
CC(c1ccccc1)n1c(CO)nc2ccccc21 (centres undefined) | 0.5 | 4.6 | 9.0 | 104.0 | 2.2 | 110.0
COc1ccc(-c2cc(C(=O)OC3CCOC3=O)c3ccccc3n2)cc1 (centres undefined) | 35.2 | 13.8 | 0.0 | 103.0 | -129.1 | 94.0
Cc1cc(Br)ccc1SCC(=O)OCC(=O)NC1CC1 | -2.6 | 12.1 | -1.0 | 106.0 | 2.7 | 99.0
C=CCc1ccc(OCC(O)CN2CCCCC2)c(OC)c1 (centres undefined) | -2.6 | 7.1 | 5.0 | 105.0 | 0.5 | 115.0
COCCOc1ccc(C(F)(F)F)cc1NC(=O)COC(=O)C1=COCCO1 | -19.8 | -0.1 | x | x | 2.2 | x
c1ccc2c(Nc3ccc4c(c3)OCCO4)c3c(nc2c1)CCC3 | -10.5 | -1.3 | 0.0 | 94.0 | 2.8 | 104.0
Nc1nn2cc(-c3ccc(Br)cc3)nc2c2ccccc12 | 19.3 | 5.2 | -2.0 | 97.0 | x | 94.0
COc1cc(C2C(C(=O)OC(C)C)=C(C)Nc3[nH]c(=O)[nH]c(=O)c32)ccc1O (centres undefined) | -4.2 | -9.5 | -16.0 | 61.0*[inhibitor] | 2.4 | 70.0*[inhibitor]
Cc1n[nH]c(=O)nc1NN=Cc1ccc(O)c([N+](=O)[O-])c1 | x | x | x | x | 20.9* | x
O=C(NNC(=O)c1nn(-c2ccc(F)cc2)ccc1=O)Nc1cccc(Cl)c1 | 10.3 | -15.4 | 2.0 | 100.0 | 3.4 | 102.0
CCOCCCNS(=O)(=O)c1ccc(NC(=O)c2ccc(OC)c([N+](=O)[O-])c2)cc1 | 6.8 | -8.9 | 3.0 | 97.0 | 2.3 | 101.0
O=C(CCN1CCOCC1)N1CCc2c([nH]c3ccccc23)C1c1cccc(Cl)c1 (centres undefined) | -1.6 | 7.6 | 3.0 | 101.0 | 23.1* | 104.0
COc1ccc(CC(=O)Nc2ccc(N3CCCC3)c(C)c2)cc1 | -1.8 | 15.2 | -4.0 | 98.0 | -0.9 | 33.0*[inhibitor]
COc1ccc(C)cc1Nc1n[n+](C)c(-c2ccc(O)cc2O)s1 | -2.0 | 1.1 | -6.0 | 105.0 | 22.5* | 101.0
CCN(CC)CCCN(C(=O)c1ccco1)c1nc(-c2ccc(C)cc2)cs1 | 9.3 | -5.8 | -1.0 | 105.0 | 5.0 | 135.0
O=C1/C(=C/c2c[nH]c3ccccc23)CCC/C1=C\c1c[nH]c2ccccc12 | -6.4 | 4.5 | 96.0* | 89.0 | 5.5 | 81.0
Cn1nnc(NC(=O)c2ccc(Br)o2)n1 | 0.0 | -3.7 | 1.0 | 99.0 | -9.4 | 99.0
O=C(Nc1c2c(nn1-c1cccc(Cl)c1)CS(=O)(=O)C2)c1ccco1 | -5.7 | 0.4 | -14.0 | 36.0*[inhibitor] | 1.5 | 42.0*[inhibitor]
CCN1CCN(c2ccc(S(=O)(=O)N3CCOCC3)cc2NC(=O)c2ccccc2SC)CC1 | 3.6 | -3.6 | x | x | 3.5 | x
O=C(CCn1c(=O)[nH]c2ccsc2c1=O)N1CC(=O)N(CCc2ccccc2)C(=O)C1 | -4.1 | 4.0 | -9.0 | 74.0*[inhibitor] | 2.3 | 81.0
COc1ccc(CN2CCN(S(=O)(=O)c3ccc(F)cc3)CC2)cc1OC | -5.5 | -17.5 | -18.0 | 13.0*[inhibitor] | 3.2 | 22.0*[inhibitor]
CCn1c(C)nc2cc(C(=O)NN=Cc3cccc(OC)c3O)ccc21 | x | x | x | x | -3.1 | x
O=c1[nH]c2ccccc2c(=O)n1Cc1ccco1 | 0.7 | 3.0 | 5.0 | 96.0 | 21.3* | 99.0
S=C(Nc1ccc2nsnc2c1)N1CCCCC1 | x | x | -1.0 | 104.0 | 7.1 | 101.0
O=C(Nc1ccnn1C1CCN(Cc2c[nH]c3ccccc23)CC1)c1ccccc1 | 6.5 | 4.2 | 21.0 | 105.0 | 4.0 | 135.0*
SMILES | UBC13 inh | Apaf-1 inh | MEKK2mut PB1 HTS | MEKK3 PB1 HTS | UCH37 inh | MEKK2wt PB1 HTS
COc1ccc(NC(=O)c2nc3ccccc3s2)cc1 | 6.6 | -0.9 | -4.0 | 94.0 | 1.4 | 94.0
CC(=O)OCC1O[C@@H](O[C@@H]2C[C@H]3C(C)(C)[C@H](OC(C)=O)CC[C@]3(C)[C@H]3CC[C@]45C[C@]4(CC[C@H]5[C@@H](C)C[C@@H](O)[C@H](O)C(C)(C)O)[C@@]32C)[C@H](O)[C@@H](O)[C@@H]1O (some centres undefined) | 92.9* | 25.4 | 5.0 | 95.0 | x | 99.0
CC(=O)Nc1ccc(NC2=CC(=NS(=O)(=O)c3cccs3)c3ccccc3C2=O)cc1 | x | x | x | x | 28.8* | x
CC(OC(=O)Cc1coc2ccc3ccccc3c12)C(=O)NC(N)=O (centres undefined) | 2.9 | -4.2 | -9.0 | 92.0 | -3.8 | 95.0
Cc1ccc(SCC(=O)OCC(=O)NCc2ccco2)cc1 | -9.1 | 1.5 | x | x | 0.9 | x
COc1cc(/C=N/N=C(/C(=O)c2ccccc2)c2ccccc2)cc(OC)c1O | -9.4 | -0.1 | 0.0 | 135.0* | x | 105.0
COCCCNCC(O)COc1ccccc1F (centres undefined) | 1.8 | -21.0 | 37.0 | 99.0 | 1.4 | 10.0*
COc1ccc(C(O)P(=O)(OCC(C)C)c2ccc(N(C)C)cc2)c(OC)c1 (centres undefined) | 0.1 | 9.1 | 9.0 | 107.0 | 0.6 | 103.0
C=CCN1C(=O)/C(=C/C=C2/N(CC)c3ccc(S(=O)(=O)N(C)C)cc3N2CC)SC1=S | -356.6 | 16.5 | -17.0 | 65.0 | 4.5 | 36.0*[inhibitor]
O=c1cc(-c2ccco2)nc(SCc2cccc(Cl)c2)[nH]1 | -6.4 | 2.4 | -4.0 | 99.0 | -1.0 | -8.0*
